The values that follow come from ChEMBL document CHEMBL1641417, “Cytotoxicity and topoisomerase I/II inhibition of glycosylated 2-phenyl-indoles, 2-phenyl-benzo[b]thiophenes and 2-phenyl-benzo[b]furans” (Bioorg Med Chem, 2011).

Test [1] deals with DNA topoisomerase 2-alpha (Homo sapiens) (UniProt P11388). The experiment in a line: Inhibition of human recombinant DNA topoisomerase 2alpha-mediated DNA cleavage assessed as decrease in relaxation of supercoiled plasmid substrate DNA at 20 uM after 30 mins by agarose gel electrophoresis.
Test [2] relates to HepG2. The test is described as follows: Cytotoxicity against human HepG2 cells after 72 hrs by MTS assay. To be noted: HepG2, 72 h.
For test [3], the system named is MCF7. The experiment in a line: Cytotoxicity against human MCF7 cells after 72 hrs by MTS assay. To be noted: MCF7, 72 h. (Formazan colour is commonly taken as a measure of viable cells.)
In test [4] the test system is HT-29. The test is described as follows: Cytotoxicity against human HT-29 cells assessed as cell viability at 20 uM after 24 hrs by MTS assay. The format is functional. To be noted: HT-29, 24 h, read-out: Activity.
The test system of test [5] is HepG2. The test is described as follows: Cytotoxicity against human HepG2 cells assessed as cell viability at 25 uM after 24 hrs by MTS assay. The format is functional. To be noted: HepG2, 24 h, read-out: Activity.
A short description of test [6]: Cytotoxicity against mouse NIH/3T3 cells after 3 days by MTS assay. It counts as cell-based. To be noted: NIH3T3, 72 h. The method, boiled down:
(§1)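 Non-tumour cells were CRL-7761 human skin, Vero monkey kidney (DMEM high glucose, 5% FBS, 10 mM HEPES) and NIH/3T3 mouse (DMEM, 10% calf serum). Cells were seeded, left 24 h, then switched to serum-free DMEM-F12 with albumin, transferrin and insulin, with or without compound. Exposure was 3 days at 37 °C.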

Test [7] relates to HT-29. The test is described as follows: Cytotoxicity against human HT-29 cells assessed as cell viability at 25 uM after 72 hrs by MTS assay. To be noted: HT-29, 72 h.
Test [8] deals with HT-29. The experiment in a line: Cytotoxicity against human HT-29 cells after 72 hrs by MTS assay. To be noted: HT-29, 72 h.
A further test deals with Vero. The test is described as follows: Cytotoxicity against african green monkey Vero cells after 3 days by MTS assay. To be noted: Chlorocebus sabaeus, 72 h. It counts as cell-based. The method, boiled down:
as §1

Test [9] has as its system HepG2. The experiment in a line: Cytotoxicity against human HepG2 cells assessed as cell viability at 16 uM after 72 hrs by MTS assay. To be noted: HepG2, 72 h, read-out: Activity.
Test [10] deals with MCF7. The test is described as follows: Cytotoxicity against human MCF7 cells assessed as cell viability at 20 uM after 72 hrs by MTS assay. To be noted: MCF7, 72 h, read-out: Activity.
The target of test [11] is DNA topoisomerase 2-alpha (Homo sapiens) (UniProt P11388). The experiment in a line: Induction of poisoning activity in human recombinant DNA topoisomerase 2alpha assessed as enhancement of in relaxation of supercoiled plasmid substrate DNA at 100 uM after 30 mins by agarose gel electrophoresis. The method, boiled down: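 For topo IIα cleavage, 0.25 µg supercoiled pRYG was incubated with 4 units of human topoisomerase IIα (p170) in Tris buffer with 2 mM ATP and 10 mM MgCl2 for 30 min at 37 °C. Workup was SDS stop, proteinase K, extraction and agarose electrophoresis. Poisoning was judged by appearance of a linear DNA band.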

Test [12] can be described thus: Cytotoxicity against human CRL7761 cells after 3 days by MTS assay. The format is cell-based. To be noted: 72 h. The method, boiled down:
as §1

Test [13] addresses T1, DNA topoisomerase 1 (Homo sapiens) (UniProt P11387).
T1 sequence (whole entry): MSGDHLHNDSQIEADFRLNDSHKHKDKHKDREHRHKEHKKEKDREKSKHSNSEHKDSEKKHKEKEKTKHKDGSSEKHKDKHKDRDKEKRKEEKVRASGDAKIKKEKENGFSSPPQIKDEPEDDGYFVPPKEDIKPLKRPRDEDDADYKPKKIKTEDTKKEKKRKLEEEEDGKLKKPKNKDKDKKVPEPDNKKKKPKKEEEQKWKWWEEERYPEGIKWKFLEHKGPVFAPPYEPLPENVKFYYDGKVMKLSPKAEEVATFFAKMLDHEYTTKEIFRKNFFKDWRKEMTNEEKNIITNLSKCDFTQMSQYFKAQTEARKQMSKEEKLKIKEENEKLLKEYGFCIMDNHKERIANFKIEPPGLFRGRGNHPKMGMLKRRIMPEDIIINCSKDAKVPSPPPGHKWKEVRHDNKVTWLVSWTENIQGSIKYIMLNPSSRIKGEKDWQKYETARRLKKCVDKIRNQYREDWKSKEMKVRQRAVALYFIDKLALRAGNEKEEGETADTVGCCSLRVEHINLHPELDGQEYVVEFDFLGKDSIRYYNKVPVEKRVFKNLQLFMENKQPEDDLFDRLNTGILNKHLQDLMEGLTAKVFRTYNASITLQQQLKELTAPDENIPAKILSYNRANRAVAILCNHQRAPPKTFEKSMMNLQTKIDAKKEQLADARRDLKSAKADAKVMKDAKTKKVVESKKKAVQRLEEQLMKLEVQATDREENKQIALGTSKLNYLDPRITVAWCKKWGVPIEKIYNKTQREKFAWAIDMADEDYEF
The experiment in a line: Inhibition of human recombinant DNA topoisomerase 1-mediated DNA cleavage assessed as decrease in relaxation of supercoiled plasmid substrate DNA at 5 uM after 30 mins by agarose gel electrophoresis.

The test system of test [14] is HepG2. The test is described as follows: Cytotoxicity against human HepG2 cells assessed as cell viability at 25 uM after 72 hrs by MTS assay. To be noted: HepG2, 72 h.
The target of test [15] is DNA topoisomerase 2-alpha (Homo sapiens) (UniProt P11388). The test is described as follows: Inhibition of human recombinant DNA topoisomerase 2alpha-mediated DNA cleavage assessed as decrease in relaxation of supercoiled plasmid substrate DNA at 40 uM after 30 mins by agarose gel electrophoresis.
In a further test the test system is Nucleic Acid. The experiment in a line: Binding affinity to DNA by ethidium bromide staining-based FID assay. Set-up: concentration or dose not given beside the values.
Test [16] has as its target T1, DNA topoisomerase 1 (Homo sapiens). The experiment in a line: Induction of poisoning activity in human recombinant DNA topoisomerase 1 assessed as enhancement of in relaxation of supercoiled plasmid substrate DNA at 100 uM after 30 mins by agarose gel electrophoresis. The method, boiled down:
(§2)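 In the topo I cleavage (poison) assay, the relaxation format was used with 6 units of enzyme for 30 min at 37 °C. Reactions were stopped with SDS, digested with proteinase K and CIA-extracted. DNA was run on 1% agarose with and without ethidium bromide. Poisoning was scored by the presence of the nicked open-circular band, referenced to camptothecin.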

Test [17] concerns MCF7. The test is described as follows: Cytotoxicity against human MCF7 cells assessed as cell viability at 25 uM after 72 hrs by MTS assay. To be noted: MCF7, 72 h.
The subject of test [18] is HT-29. The experiment in a line: Cytotoxicity against human HT-29 cells at 25 uM after 72 hrs by MTS assay.
The target in test [19] is T1, DNA topoisomerase 1 (Homo sapiens). The test is described as follows: Inhibition of human recombinant DNA topoisomerase 1-mediated DNA cleavage assessed as decrease in relaxation of supercoiled plasmid substrate DNA at 100 uM after 30 mins by agarose gel electrophoresis.
The target is the same in test [20]. The test is described as follows: Induction of poisoning activity in human recombinant DNA topoisomerase 1 assessed as enhancement of in relaxation of supercoiled plasmid substrate DNA at 75 to 100 uM after 30 mins by agarose gel electrophoresis. The method, boiled down:
as §2

Test [21] shares this target. The experiment in a line: Inhibition of human recombinant DNA topoisomerase 1-mediated DNA cleavage assessed as decrease in relaxation of supercoiled plasmid substrate DNA at 40 uM after 30 mins by agarose gel electrophoresis.
The subject of test [22] is HepG2. The experiment in a line: Cytotoxicity against human HepG2 cells at 25 uM after 72 hrs by MTS assay.
Test [23] has as its target DNA topoisomerase 2-alpha (Homo sapiens) (UniProt P11388). The test is described as follows: Inhibition of human recombinant DNA topoisomerase 2alpha-mediated DNA cleavage assessed as decrease in relaxation of supercoiled plasmid substrate DNA at 100 uM after 30 mins by agarose gel electrophoresis.
In test [24] the target is T1, DNA topoisomerase 1 (Homo sapiens). The experiment in a line: Induction of poisoning activity in human recombinant DNA topoisomerase 1 assessed as enhancement of in relaxation of supercoiled plasmid substrate DNA at 25 to 50 uM after 30 mins by agarose gel electrophoresis. The method, boiled down: as §2
Test [25] deals with MCF7. The test is described as follows: Cytotoxicity against human MCF7 cells at 25 uM after 72 hrs by MTS assay.

SMILES strings stand for the structures. Active and inactive are the calls of the source. No cut-off for these calls is given here.

Chain of DNA topoisomerase 2-alpha (Homo sapiens) (P11388 whole entry): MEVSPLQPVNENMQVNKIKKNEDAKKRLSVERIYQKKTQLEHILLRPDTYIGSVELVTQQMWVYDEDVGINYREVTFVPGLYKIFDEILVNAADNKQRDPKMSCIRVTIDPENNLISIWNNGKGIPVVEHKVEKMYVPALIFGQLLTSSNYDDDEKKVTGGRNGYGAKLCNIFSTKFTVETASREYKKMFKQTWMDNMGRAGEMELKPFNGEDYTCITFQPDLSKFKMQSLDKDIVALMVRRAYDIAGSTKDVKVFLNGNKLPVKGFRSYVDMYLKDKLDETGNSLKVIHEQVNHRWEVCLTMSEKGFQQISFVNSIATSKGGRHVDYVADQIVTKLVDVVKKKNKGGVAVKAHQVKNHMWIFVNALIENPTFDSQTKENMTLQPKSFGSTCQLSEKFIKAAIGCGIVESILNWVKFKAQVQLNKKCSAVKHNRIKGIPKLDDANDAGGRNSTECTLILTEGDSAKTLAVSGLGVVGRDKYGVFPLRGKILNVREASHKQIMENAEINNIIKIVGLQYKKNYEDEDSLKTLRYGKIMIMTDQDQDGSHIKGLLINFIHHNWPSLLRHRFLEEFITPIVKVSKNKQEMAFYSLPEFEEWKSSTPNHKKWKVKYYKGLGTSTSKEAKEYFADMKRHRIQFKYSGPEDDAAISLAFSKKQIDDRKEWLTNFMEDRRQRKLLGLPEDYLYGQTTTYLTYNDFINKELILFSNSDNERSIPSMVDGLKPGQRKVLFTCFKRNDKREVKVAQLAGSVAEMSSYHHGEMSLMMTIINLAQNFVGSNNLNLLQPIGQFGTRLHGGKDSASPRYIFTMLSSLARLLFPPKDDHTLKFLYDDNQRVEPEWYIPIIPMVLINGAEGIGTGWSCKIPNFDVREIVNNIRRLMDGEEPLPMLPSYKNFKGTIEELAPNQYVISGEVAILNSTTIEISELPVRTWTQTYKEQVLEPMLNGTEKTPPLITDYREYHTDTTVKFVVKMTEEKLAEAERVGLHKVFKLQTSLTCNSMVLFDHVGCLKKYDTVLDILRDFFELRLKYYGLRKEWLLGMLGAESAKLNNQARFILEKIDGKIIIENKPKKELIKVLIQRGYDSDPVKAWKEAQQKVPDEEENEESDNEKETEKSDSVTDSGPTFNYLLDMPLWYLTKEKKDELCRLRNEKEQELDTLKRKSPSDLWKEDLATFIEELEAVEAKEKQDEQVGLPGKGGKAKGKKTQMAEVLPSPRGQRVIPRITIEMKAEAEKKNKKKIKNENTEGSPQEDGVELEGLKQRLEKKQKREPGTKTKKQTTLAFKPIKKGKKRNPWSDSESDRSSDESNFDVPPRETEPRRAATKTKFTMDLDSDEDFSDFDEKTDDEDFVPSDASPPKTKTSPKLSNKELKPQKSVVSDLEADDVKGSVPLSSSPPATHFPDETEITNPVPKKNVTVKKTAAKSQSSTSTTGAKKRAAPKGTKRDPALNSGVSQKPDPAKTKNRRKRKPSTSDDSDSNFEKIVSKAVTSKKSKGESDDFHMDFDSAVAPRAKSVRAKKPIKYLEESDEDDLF

Broadly, the inhibition is the change of the read-out against control, counted positive when it falls. The IC50 is the concentration that inhibits the measured activity by half. As to `COc1cccc2c1C(=O)c1c(O)c3c(c(O)c1C2=O)C[C@@](O)(C(=O)CO)C[C@@H]3O[C@H]1C[C@H](N)[C@H](O)[C@H](C)O1` [DOXORUBICIN], the inhibition result in [1] is “inactive”. Also, the IC50 was 1 µM in the test on HepG2 [2]; 16.8 µM in the test with MCF7 [3]; 3.5 µM in [6]; 0.6 µM in the test on HT-29 [8]; 10.4 µM with Vero; above 25 µM in test [12]. The viability at 20 µM was found to be 43% in the test with HT-29 [4] and 47% in the test with MCF7 [10]. The figures for the viability at 25 µM in the test with HepG2 [5] and in the test with HT-29 [7] were 8% and 43%, respectively. The viability at 16 µM in the test with HepG2 [9] came to 8%. The outcome in [11] was inactive. The inhibition result in test [13] is “Active”.

Turning to `COc1cccc2c1C(=O)c1c(O)c3c(c(O)c1C2=O)C[C@@](O)(C(C)=O)C[C@@H]3O[C@H]1C[C@H](N)[C@H](O)[C@H](C)O1` [DAUNORUBICIN], the inhibition result in [1] was “inactive”. In addition, the IC50 with HepG2 [2] is 0.7 µM; in the test on MCF7 [3] it was 5.5 µM; in test [6], 1.8 µM; in the test with HT-29 [8], 0.4 µM; with Vero, 2.5 µM; in test [12] it was 10.5 µM. Besides, the results for the viability at 20 µM in the test on HT-29 [4] and in the test with MCF7 [10] were 11% and 2%, respectively. Besides, the viability at 25 µM is 11% with HT-29 [7] and 2% in the test with HepG2 [14]. The viability at 16 µM in the test with HepG2 [9] turned out to be 2%. In addition, the inhibition entry in [13] was “Active”.

Take `Cc1ccc(S(=O)(=O)n2c(-c3ccccc3)c(C#CCO[C@H]3C[C@H](N)[C@H](O)[C@H](C)O3)c3ccccc32)cc1`: the inhibition result in test [1] and in [21] was “inactive” each time. Besides, the inhibition entry in test [15] was “Active”. Besides, the Activity worked out at 47.9% with Nucleic Acid, 100% in the test with HT-29 [18], 100% with HepG2 [22] and 100% with MCF7 [25]. Also, the IC50 with HepG2 [2] stood at 5.9 µM; with MCF7 [3], 4.8 µM; in test [6], 5 µM; with HT-29 [8] it was 6.3 µM; in the test on Vero, 10.2 µM; in [12] it was 16.5 µM. The result in test [16], in [20], in [11] and in [24] was inactive. For the same compound, the viability at 25 µM in the test with MCF7 [17], in the test with HepG2 [5] and in the test with HT-29 [7] was below 1% each time. The figures for the inhibition in test [19] and in test [23] were 80.1% and 101%, respectively.
